Test results published in ChEMBL document CHEMBL1156171, “N-aryltriazole ribonucleosides with potent antiproliferative activity against drug-resistant pancreatic cancer” (2010).
Activity calls are given as the source filed them. No cut-off for these calls is given here.

Experiments:
MIA PaCa-2 [1] = experiment: Antiproliferative activity against human MIAPaCa2 cells assessed as cell viability at 50 uM after 48 hrs by MTT assay; type: functional; conditions: MIA PaCa-2, 48 h, read-out: Activity
Summary of the method: (§1)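 Cells exposed to 50 µM compound (fresh medium) for 48 h at 37 °C, 5% CO2; untreated control. Viable cells counted by MTT colorimetric assay. Documented for MiaPaCa-2: DMEM + 10% FBS, 15,000 cells/well, overnight attachment before treatment.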

Capan-2 = experiment: Antiproliferative activity against human Capan2 cells assessed as cell viability at 50 uM after 48 hrs by MTT assay; type: functional; conditions: Capan-2, 48 h, read-out: Activity; summary of the method: as §1
PC-3 = experiment: Antiproliferative activity against human PC3 cells assessed as cell viability at 50 uM after 48 hrs by MTT assay; type: functional; conditions: PC-3, 48 h, read-out: Activity; summary of the method: as §1
MIA PaCa-2 [2] = experiment: Antiproliferative activity against human MIAPaCa2 cells assessed as cell viability after 48 hrs by MTT assay; type: functional, cell-based
Summary of the method: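 MiaPaCa-2 cells in DMEM + 10% FBS, plated at 15,000 cells/well and attached overnight. Medium then replaced with fresh medium holding compound over a dose range; 37 °C, 5% CO2, 48 h. Viable cells determined by MTT colorimetric assay relative to untreated control.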

MIA PaCa-2 [3] = experiment: Induction of apoptosis in human MIAPaCa2 cells assessed as increase in sub-G1/G0 cell fraction at 50 uM after 48 hrs using propidium iodide staining by FACS analysis; type: functional, cell-based
Summary of the method: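 MiaPaCa-2 cells plated at 10^6 per dish, grown overnight, then given fresh medium with 50 µM compound for 48 h; untreated negative control. Cells trypsinized, PBS-washed, fixed overnight in cold 70% ethanol at 4 °C, RNase-treated, propidium iodide stained, and sub-G1/G0 fraction read by flow cytometry. Triplicate samples.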

MIA PaCa-2 [4] = experiment: Induction of apoptosis in human MIAPaCa2 cells assessed as increase in caspase 3/7 activation at 50 uM after 24 hrs by luminescence assay; type: functional, cell-based
Summary of the method: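 MiaPaCa-2 cells plated at 15,000 cells/well and treated 24 h later with 50 µM compound for 24 h. Caspase-Glo 3/7 reagent added; DEVD-containing luminogenic substrate cleavage read as luminescence after 1 h at room temperature. Untreated cells as control.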

## NC(=O)c1nc(Nc2ccc(F)cc2)nn1[C@@H]1O[C@H](CO)[C@@H](O)[C@H]1O
MIA PaCa-2 [1]
  viability at 50 µM: 68.1%
Capan-2
  viability at 50 µM: 62.9%
PC-3
  viability at 50 µM: 67%

## COc1ccc(Nc2nc(C(N)=O)n([C@@H]3O[C@H](CO)[C@@H](O)[C@H]3O)n2)cc1
MIA PaCa-2 [1]
  viability at 50 µM: 126%
Capan-2
  viability at 50 µM: 126%
PC-3
  viability at 50 µM: 102%

## COC(=O)c1nc(Nc2cccc(C)c2)nn1[C@@H]1O[C@H](COC(C)=O)[C@@H](OC(C)=O)[C@H]1OC(C)=O
MIA PaCa-2 [1]
  viability at 50 µM: 99.9%
Capan-2
  viability at 50 µM: 84.9%
PC-3
  viability at 50 µM: 94.2%

## COC(=O)c1nc(Nc2ccc(F)cc2)nn1[C@@H]1O[C@H](COC(C)=O)[C@@H](OC(C)=O)[C@H]1OC(C)=O
MIA PaCa-2 [1]
  viability at 50 µM: 80.2%
Capan-2
  viability at 50 µM: 79.8%
PC-3
  viability at 50 µM: 84.7%

## CCCc1ccc(Nc2nc(C(N)=O)n([C@@H]3O[C@H](CO)[C@@H](O)[C@H]3O)n2)cc1
MIA PaCa-2 [1]
  viability at 50 µM: 103%
Capan-2
  viability at 50 µM: 71.5%
PC-3
  viability at 50 µM: 90.3%

## CCc1ccc(Nc2nc(C(=O)OC)n([C@@H]3O[C@H](COC(C)=O)[C@@H](OC(C)=O)[C@H]3OC(C)=O)n2)cc1
MIA PaCa-2 [1]
  viability at 50 µM: 99%
Capan-2
  viability at 50 µM: 90%
PC-3
  viability at 50 µM: 96.1%

## Cc1ccc(Nc2nc(C(N)=O)n([C@@H]3O[C@H](CO)[C@@H](O)[C@H]3O)n2)cc1
MIA PaCa-2 [1]
  viability at 50 µM: 85.6%
Capan-2
  viability at 50 µM: 63.9%
PC-3
  viability at 50 µM: 108%

## CCCc1ccc(Nc2nc(C(=O)OC)n([C@@H]3O[C@H](COC(C)=O)[C@@H](OC(C)=O)[C@H]3OC(C)=O)n2)cc1
MIA PaCa-2 [1]
  viability at 50 µM: 103%
Capan-2
  viability at 50 µM: 95.9%
PC-3
  viability at 50 µM: 90.2%

## CC(=O)O[C@H]1C(=O)[C@@]2(C)[C@H]([C@H](OC(=O)c3ccccc3)[C@]3(O)C[C@H](OC(=O)[C@H](O)[C@@H](NC(=O)c4ccccc4)c4ccccc4)C(C)=C1C3(C)C)[C@]1(OC(C)=O)CO[C@@H]1C[C@@H]2O [PACLITAXEL]
PC-3
  viability at 50 µM: 41.3%

## COC(=O)c1nc(Nc2ccccc2)nn1[C@@H]1O[C@H](COC(C)=O)[C@@H](OC(C)=O)[C@H]1OC(C)=O
MIA PaCa-2 [1]
  viability at 50 µM: 138%
Capan-2
  viability at 50 µM: 96.2%
PC-3
  viability at 50 µM: 91%

## Nc1ccn([C@@H]2O[C@H](CO)[C@@H](O)C2(F)F)c(=O)n1 [GEMCITABINE]
MIA PaCa-2 [1]
  viability at 50 µM: 70.4%
Capan-2
  viability at 50 µM: 32.7%

## NC(=O)c1nc(Nc2cccc(Cl)c2)nn1[C@@H]1O[C@H](CO)[C@@H](O)[C@H]1O
MIA PaCa-2 [1]
  viability at 50 µM: 88.7%
Capan-2
  viability at 50 µM: 66.2%
PC-3
  viability at 50 µM: 77.4%

## COC(=O)c1nc(Nc2ccc(Cl)cc2)nn1[C@@H]1O[C@H](COC(C)=O)[C@@H](OC(C)=O)[C@H]1OC(C)=O
MIA PaCa-2 [1]
  viability at 50 µM: 43.8%
Capan-2
  viability at 50 µM: 59.6%
PC-3
  viability at 50 µM: 60.2%
MIA PaCa-2 [2]
  Activity: Dose-dependent effect
MIA PaCa-2 [3]
  Activity: Active
MIA PaCa-2 [4]
  Activity: Active

## Cc1cccc(Nc2nc(C(N)=O)n([C@@H]3O[C@H](CO)[C@@H](O)[C@H]3O)n2)c1
MIA PaCa-2 [1]
  viability at 50 µM: 100%
Capan-2
  viability at 50 µM: 76.3%
PC-3
  viability at 50 µM: 96.2%

## COC(=O)c1nc(Nc2cccc(Cl)c2)nn1[C@@H]1O[C@H](COC(C)=O)[C@@H](OC(C)=O)[C@H]1OC(C)=O
MIA PaCa-2 [1]
  viability at 50 µM: 72.4%
Capan-2
  viability at 50 µM: 65.8%
PC-3
  viability at 50 µM: 69.8%

## CCc1ccc(Nc2nc(C(N)=O)n([C@@H]3O[C@H](CO)[C@@H](O)[C@H]3O)n2)cc1
MIA PaCa-2 [1]
  viability at 50 µM: 99.8%
Capan-2
  viability at 50 µM: 66%
PC-3
  viability at 50 µM: 91.4%

## COC(=O)c1nc(Nc2ccc(OC)cc2)nn1[C@@H]1O[C@H](COC(C)=O)[C@@H](OC(C)=O)[C@H]1OC(C)=O
MIA PaCa-2 [1]
  viability at 50 µM: 96.4%
Capan-2
  viability at 50 µM: 72%
PC-3
  viability at 50 µM: 85.6%

## NC(=O)c1nc(Nc2ccc(Cl)cc2)nn1[C@@H]1O[C@H](CO)[C@@H](O)[C@H]1O
MIA PaCa-2 [1]
  viability at 50 µM: 95.9%
Capan-2
  viability at 50 µM: 72.8%
PC-3
  viability at 50 µM: 70.2%

## COC(=O)c1nc(Nc2ccc(C(F)(F)F)cc2)nn1[C@@H]1O[C@H](COC(C)=O)[C@@H](OC(C)=O)[C@H]1OC(C)=O
MIA PaCa-2 [1]
  viability at 50 µM: 98.6%
Capan-2
  viability at 50 µM: 64.4%
PC-3
  viability at 50 µM: 88.4%

## NC(=O)c1nc(Nc2ccccc2)nn1[C@@H]1O[C@H](CO)[C@@H](O)[C@H]1O
MIA PaCa-2 [1]
  viability at 50 µM: 68%
Capan-2
  viability at 50 µM: 46.6%
PC-3
  viability at 50 µM: 73.9%

## COC(=O)c1nc(Nc2ccc(SC)cc2)nn1[C@@H]1O[C@H](COC(C)=O)[C@@H](OC(C)=O)[C@H]1OC(C)=O
MIA PaCa-2 [1]
  viability at 50 µM: 85.4%
Capan-2
  viability at 50 µM: 88.1%
PC-3
  viability at 50 µM: 106%

## NC(=O)c1nc(Nc2ccc(C(F)(F)F)cc2)nn1[C@@H]1O[C@H](CO)[C@@H](O)[C@H]1O
MIA PaCa-2 [1]
  viability at 50 µM: 100%
Capan-2
  viability at 50 µM: 122%
PC-3
  viability at 50 µM: 89.4%

## COC(=O)c1nc(Nc2ccc(C)cc2)nn1[C@@H]1O[C@H](COC(C)=O)[C@@H](OC(C)=O)[C@H]1OC(C)=O
MIA PaCa-2 [1]
  viability at 50 µM: 58.6%
Capan-2
  viability at 50 µM: 47.1%
PC-3
  viability at 50 µM: 68.6%
MIA PaCa-2 [2]
  Activity: Dose-dependent effect
MIA PaCa-2 [3]
  Activity: Active
MIA PaCa-2 [4]
  Activity: Active

## CSc1ccc(Nc2nc(C(N)=O)n([C@@H]3O[C@H](CO)[C@@H](O)[C@H]3O)n2)cc1
MIA PaCa-2 [1]
  viability at 50 µM: 98.6%
Capan-2
  viability at 50 µM: 71.1%
PC-3
  viability at 50 µM: 92.1%
